Results: ChEMBL document CHEMBL1129750, “Bicyclic N-hydroxyurea inhibitors of 5-lipoxygenase: pharmacodynamic, pharmacokinetic, and in vitro metabolic studies characterizing N-hydroxy-N-(2,3-dihydro-6-(phenylmethoxy)-3-benzofuranyl)urea” (J Med Chem, 1996)
Calls of active or inactive are those of the source. The calls are words filed in the database; no cut-off is given here.

Columns and labels:
[1] = biological target: T1, Polyunsaturated fatty acid 5-lipoxygenase (Rattus norvegicus, UniProt P12527); assay: Inhibitory activity against rat 5-lipoxygenase by using continuous oxygen consumption assay.
T1 sequence (P12527 whole entry): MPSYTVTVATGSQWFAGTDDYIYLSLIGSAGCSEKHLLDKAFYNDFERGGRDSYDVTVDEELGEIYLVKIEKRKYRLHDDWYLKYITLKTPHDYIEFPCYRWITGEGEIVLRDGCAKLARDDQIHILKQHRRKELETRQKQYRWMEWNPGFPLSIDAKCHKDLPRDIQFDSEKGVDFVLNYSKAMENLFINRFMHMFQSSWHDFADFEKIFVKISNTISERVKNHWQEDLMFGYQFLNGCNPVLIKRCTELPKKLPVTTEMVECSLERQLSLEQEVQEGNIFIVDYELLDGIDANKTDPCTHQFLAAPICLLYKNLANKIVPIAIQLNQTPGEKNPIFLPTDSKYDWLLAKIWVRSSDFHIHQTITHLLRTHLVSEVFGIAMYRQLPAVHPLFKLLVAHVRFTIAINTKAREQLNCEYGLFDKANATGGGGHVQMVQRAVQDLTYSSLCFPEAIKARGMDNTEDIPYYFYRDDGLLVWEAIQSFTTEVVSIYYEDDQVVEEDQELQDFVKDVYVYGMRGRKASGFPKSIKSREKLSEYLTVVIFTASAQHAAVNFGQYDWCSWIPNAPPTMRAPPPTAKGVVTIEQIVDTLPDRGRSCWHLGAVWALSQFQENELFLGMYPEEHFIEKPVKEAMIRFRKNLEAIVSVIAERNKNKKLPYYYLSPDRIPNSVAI
Summary of the method: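 Semipurified cytosolic 5-LO from rat basophilic leukemia (RBL-1) cells; continuous oxygen-electrode assay of oxygen consumption; IC50.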

Mus musculus [2] = species on record: Mus musculus; assay: Compound was tested to inhibit Leukotriene formation in A-23187-stimulated mouse whole blood using […] ex vivo, activity expressed as percent of control; NS=No Stastistical Significance; assay type: functional, organism-based
[3] = biological target: T2, Polyunsaturated fatty acid 5-lipoxygenase (Mus musculus) (UniProt P48999); assay: Inhibition of leukotriene formation in A-23187-stimulated mouse whole blood using […] ex vivo, activity expressed as percent of control.; assay type: functional, tissue-based; design: scale not given: the % may be the effect or the level left
T2 sequence (whole entry): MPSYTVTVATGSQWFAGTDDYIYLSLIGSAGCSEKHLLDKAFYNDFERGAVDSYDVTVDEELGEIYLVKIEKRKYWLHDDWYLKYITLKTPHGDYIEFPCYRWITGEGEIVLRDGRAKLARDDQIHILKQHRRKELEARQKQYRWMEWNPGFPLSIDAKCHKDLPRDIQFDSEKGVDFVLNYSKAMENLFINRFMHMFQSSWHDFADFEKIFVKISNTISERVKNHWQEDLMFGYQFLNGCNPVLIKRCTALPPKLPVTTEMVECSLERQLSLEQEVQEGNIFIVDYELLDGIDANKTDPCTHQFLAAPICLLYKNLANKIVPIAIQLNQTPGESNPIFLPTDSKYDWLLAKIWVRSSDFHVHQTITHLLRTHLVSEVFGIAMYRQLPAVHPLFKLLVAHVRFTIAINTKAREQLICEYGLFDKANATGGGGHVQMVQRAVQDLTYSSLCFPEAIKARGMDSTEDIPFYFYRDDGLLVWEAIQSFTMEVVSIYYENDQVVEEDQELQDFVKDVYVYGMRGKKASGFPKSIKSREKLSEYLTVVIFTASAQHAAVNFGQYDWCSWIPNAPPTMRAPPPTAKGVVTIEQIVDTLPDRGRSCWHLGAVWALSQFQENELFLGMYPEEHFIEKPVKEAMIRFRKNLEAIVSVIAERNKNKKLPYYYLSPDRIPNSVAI

Mus musculus [4] = assay: Compound was tested to inhibit Leukotriene formation in mouse sensitized with 1BD8 cells after 7 hr of compound administration, activity expressed as percent of control; assay type: functional; design: concentration or dose not given beside the values
Mus musculus [5] = species on record: Mus musculus; assay: Compound was tested to inhibit Leukotriene formation in A-23187-stimulated mouse whole blood using […] ex vivo; assay type: functional
Mus musculus [6] = species on record: Mus musculus; assay: Inhibition of Leukotriene formation in mouse adoptive peritoneal anaphylaxis assay ex vivo; assay type: functional
Canis familiaris = assay: Compound was administered intravenously in dog to evaluate plasma clearance values; assay type: ADME, organism-based, Canis lupus familiaris; conditions: in vivo, iv
Summary of the method: (§1)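 IV infusion over 15 min via saphenous (monkey) or cephalic (dog) vein catheter, 1–1.4 mg/kg in 7.5% (w/v) aqueous (2-hydroxypropyl)-β-cyclodextrin; male cynomolgus monkeys and beagle dogs, N = 3. Chilled plasma analysed by HPLC. Noncompartmental parameters were estimated per animal and then averaged. CLp = dose/AUC, with AUC by linear/log-linear trapezoidal rule.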

[7] = Compound was administered intravenously in monkey to evaluate plasma clearance values; assay type: ADME, organism-based; conditions: simiiformes, iv; summary of the method: as §1
[8] = Compound was administered intravenously in mouse to evaluate plasma clearance values; assay type: ADME, organism-based; conditions: iv, read-out: Clp
Summary of the method: (§2)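 Male CD-1 mice given 0.5 mg/kg IV by lateral tail vein over 5–10 s, in ethanol/propylene glycol 30:70 v/v; N = 3 per time point with terminal sampling under ether. Plasma HPLC, LOQ 0.05 μg/mL. Mean concentration per time point before noncompartmental analysis. Half-life from slope of log-concentration profile; CLp = dose/AUC.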

Homo sapiens = species on record: Homo sapiens; assay: Compound was tested to inhibit Leukotriene formation in A-23187-stimulated human whole blood using LTB4 specific RIA in vitro; assay type: functional
Summary of the method: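 Human whole blood stimulated with A23187; LTB4 measured by specific radioimmunoassay. IC50 with 95% confidence limits from linear regression.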

Mus musculus [9] = assay: Maximum inhibition of LTB4 at dose 6 mg/kg in mouse; assay type: functional
Mus musculus [10] = assay: Percentage inhibition of LTB4 after 6 hr at dose 6 mg/kg in mouse; assay type: functional
Mus musculus [11] = assay: Maximum inhibition of LTB4 at dose 3 mg/kg in mouse; assay type: functional
Mus musculus [12] = assay: Percentage inhibition of LTB4 after 6 hr at dose 3 mg/kg in mouse; NS=No Stastistical Significance; assay type: functional, organism-based; design: dose 3 mg/kg
Mus musculus [13] = assay: Compound was administered intravenously in mouse to evaluate half life; ID= Iinsufficient data to calculate parameter.; assay type: ADME, organism-based; conditions: in vivo, iv; summary of the method: as §2
[14] = Mus musculus, Blood, read-out: ED50

For `NC(=O)N(O)C1CCCc2cc(CCc3ccccc3)ccc21` (centres undefined), the IC50 [1] was 600 nM and the Activity (Mus musculus [2]) was “inactive”.

Work on `NC(=O)N(O)C1CCc2cc(OCc3ccccc3)ccc21` (stereo in doubt; 2a) yielded an Activity [3] of -85%.

In the case of `NC(=O)N(O)C1CCn2c1cc1cc(OCc3ccccc3)ccc12` (centres undefined), the IC50 [1] is reported as 650 nM, the Activity (Mus musculus [4]) is reported as -8% and the Activity [3] is reported as -68%. The ED50 (Mus musculus [5]; [14]) was 1.8 mg/kg and the ED50 (Mus musculus [6]) was 1.8 mg/kg.

Work on `NC(=O)N(O)C1COc2cc(OCc3ccccc3)ccc21` (single isomer, unassigned; (+)) yielded a Clp (Canis familiaris) of 3.5 mL/min, a clearance ([7]; plasma, read-out: Clp) of 6.1 mL/min and a clearance [8] of 8.6 mL/min. The ED50 (Mus musculus [5]) was 0.9 mg/kg.

`NC(=O)N(O)C1CCn2c1cc1cc(Cl)ccc12` (centres undefined) gave an IC50 [1] of 1300 nM.

With `NC(=O)N(O)C1CCCc2c(OCc3ccccc3)cccc21` (centres undefined) the IC50 [1] was 910 nM and the Activity [3] was -44%.

For `NC(=O)N(O)C1COc2cc(Oc3ccccc3)ccc21` (centres undefined), the IC50 [1] was 3300 nM and the Activity [3] was -56%.

With `NC(=O)N(O)C1CCCc2ccc(OCc3ccccc3)cc21` (centres undefined) the IC50 [1] was 1000 nM and the Activity (Mus musculus [2]) was “inactive”.

With `NC(=O)N(O)C1COc2cc(OCc3ccccc3)ccc21` (stereo in doubt; 1a) the IC50 (Homo sapiens) was 4300 nM, the Activity (Mus musculus [4]) was -55% and the ED50 (Mus musculus [5]) was 3.9 mg/kg. The Max inhibition (Mus musculus [9]) was 91, the inhibition in vivo at 6 mg/kg (Mus musculus [10]) was 87% and the ED50 (Mus musculus [6]; Mus musculus) was 3.9 mg/kg.

With `NC(=O)N(O)C1CCCc2cc(OCc3ccccc3)ccc21` (single isomer, unassigned; (+)) the Activity [3] was 28%.

Compound `NC(=O)N(O)C1CCn2c1cc1cc(Oc3ccccc3)ccc12` (centres undefined) has an IC50 [1] of 520 nM and an Activity [3] of -58%.

Compound `NC(=O)N(O)C1CCCc2cc(-c3ccccc3)ccc21` (centres undefined) has an IC50 [1] of 3000 nM and an Activity [3] of -52%.

`NC(=O)N(O)C1COc2ccc(Oc3ccccc3)cc21` (centres undefined) showed an IC50 [1] of 3500 nM, an Activity [3] of -64% and an ED50 (Mus musculus [5]; [14]) of 1.9 mg/kg. For the same compound, the Max inhibition (Mus musculus [11]) was 67 and the inhibition (Mus musculus [12]) was “inactive”.

For `NC(=O)N(O)C1CCCc2c(Oc3ccccc3)cccc21` (centres undefined), the IC50 [1] was 840 nM and the Activity [3] was -57%.

With `COc1ccc2c(c1)CCCC2N(O)C(N)=O` (centres undefined) the IC50 [1] was 48000 nM and the Activity (Mus musculus [2]) was “inactive”.

`NC(=O)N(O)C1CCCc2cc(OCc3ccccc3)ccc21` (stereo in doubt; 3a) showed an Activity [3] of -67%.

With `Cc1c2n(c3ccc(C(C)C)cc13)CCC2N(O)C(N)=O` (centres undefined) the IC50 [1] was 1700 nM and the Activity (Mus musculus [2]) was “inactive”.

`NC(=O)N(O)C1CCc2cccc(Oc3ccccc3)c21` (centres undefined) gave an IC50 [1] of 5600 nM.

In the case of `COc1ccc(COc2ccc3c(c2)CCC3N(O)C(N)=O)cc1` (centres undefined), the IC50 [1] is reported as 1400 nM and the Activity (Mus musculus [2]) is reported as “inactive”.

For `NC(=O)N(O)C1CCCc2cc(OCc3ccccc3)ccc21` (single isomer, unassigned; (-)), the IC50 [1] was 1300 nM.

For `NC(=O)N(O)C1COc2cc(OCc3ccccc3)ccc21` (single isomer, unassigned; (-)), the Clp (Canis familiaris) was 10.9 mL/min, the Clp ([7]; in vivo) was 10.3 mL/min and the T1/2 (Mus musculus [13]) was “Insufficient data”.
